Assay results reported in ChEMBL document CHEMBL2046278, “Development and evaluation of multifunctional agents for potential treatment of Alzheimer's disease: application to a pyrimidine-2,4-diamine template” (Bioorg Med Chem Lett, 2012).
Calls of active or inactive are those of the source. No cut-off for these calls is given here. Peptide text beside a SMILES is read from it. * marks the point of attachment. Cbz = O=C(OCc1ccccc1)*

How the values were obtained:
Cholinesterase = Cholinesterase (Equus caballus, UniProt P81908); experiment: Inhibition of equine BuChE using butyrylthiocholine iodide as substrate after 5 mins by DTNB method
[1] = Inhibition of self-induced amyloid beta (1 to 40) aggregation at 100 uM after 24 hrs by thioflavin T-based fluorescence analysis
Method in brief: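 Aβ1-40 peptide aggregating on its own, without hAChE, with test compound at 100 μM. Aggregation read by thioflavin T fluorescence and expressed as % inhibition. Reported as the mean of two separate experiments (n = 4), with deviation from the mean under 10% of the mean value.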

Beta-secretase 1 [2] = molecular target: T1, Beta-secretase 1 (Homo sapiens, UniProt P56817); experiment: Inhibition of BACE1
Acetylcholinesterase = Acetylcholinesterase (Homo sapiens, UniProt P22303); experiment: Inhibition of human AChE using acetylthiocholine iodide as substrate after 5 mins by DTNB method
[3] = Selectivity ratio of IC50 for human AChE to IC50 for equine BuChE
[4] = Cytotoxicity against human SH-SY5Y cells assessed as cell viability at 40 uM after 24 hrs by MTT assay; format: cell-based; details: read-out: Activity
Beta-secretase 1 [5] = molecular target: T1, Beta-secretase 1; experiment: Inhibition of BACE1 at 10 uM
[6] = Inhibition of amyloid beta (1 to 40) fibril formation at 10 uM coincubated with amyloid beta (1 to 40) peptide after 72 hrs by transmission electron microscopic analysis
[7] = Induction of disassembly of preformed amyloid beta (1 to 40) fibrils assessed as disaggregated fibrils at 10 uM after 3 days by transmission electron microscopic analysis
Method in brief: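 Aβ1-40 fibrils were preformed over a three-day pre-fibrillization period. Compound was then incubated with the fibrils at 10 μM, and fibril morphology and disassembly were examined by transmission electron microscopy.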

Cholinesterase, sequence (P81908 whole entry): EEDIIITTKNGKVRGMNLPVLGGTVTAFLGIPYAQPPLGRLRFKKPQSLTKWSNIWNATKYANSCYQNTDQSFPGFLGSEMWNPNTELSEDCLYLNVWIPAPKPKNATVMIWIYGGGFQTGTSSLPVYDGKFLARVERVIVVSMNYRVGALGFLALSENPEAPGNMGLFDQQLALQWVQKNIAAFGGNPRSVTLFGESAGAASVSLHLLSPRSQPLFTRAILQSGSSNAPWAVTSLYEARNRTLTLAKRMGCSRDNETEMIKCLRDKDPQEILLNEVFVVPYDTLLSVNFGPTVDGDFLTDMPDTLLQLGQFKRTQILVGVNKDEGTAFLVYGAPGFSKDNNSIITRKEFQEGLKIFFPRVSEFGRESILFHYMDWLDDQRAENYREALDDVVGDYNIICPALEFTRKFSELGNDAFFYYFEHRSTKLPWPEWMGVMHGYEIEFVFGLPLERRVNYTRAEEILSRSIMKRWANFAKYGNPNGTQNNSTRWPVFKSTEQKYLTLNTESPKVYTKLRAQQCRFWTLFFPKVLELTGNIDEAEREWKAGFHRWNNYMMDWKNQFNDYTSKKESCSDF
T1 sequence (P56817 whole entry): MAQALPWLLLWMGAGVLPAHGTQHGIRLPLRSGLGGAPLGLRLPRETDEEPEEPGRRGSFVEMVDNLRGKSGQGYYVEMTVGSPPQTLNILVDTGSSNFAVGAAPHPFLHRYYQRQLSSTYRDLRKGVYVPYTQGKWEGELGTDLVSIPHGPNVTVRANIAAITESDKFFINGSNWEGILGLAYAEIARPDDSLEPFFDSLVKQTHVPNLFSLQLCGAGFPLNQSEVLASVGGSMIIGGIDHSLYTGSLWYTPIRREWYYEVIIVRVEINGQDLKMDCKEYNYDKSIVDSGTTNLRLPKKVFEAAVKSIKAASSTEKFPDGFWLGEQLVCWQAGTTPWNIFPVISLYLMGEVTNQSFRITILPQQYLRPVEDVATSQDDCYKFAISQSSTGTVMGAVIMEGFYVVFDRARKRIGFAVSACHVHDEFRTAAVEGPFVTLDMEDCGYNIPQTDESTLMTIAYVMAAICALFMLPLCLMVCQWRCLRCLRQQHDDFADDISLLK
Acetylcholinesterase, sequence (P22303 whole entry): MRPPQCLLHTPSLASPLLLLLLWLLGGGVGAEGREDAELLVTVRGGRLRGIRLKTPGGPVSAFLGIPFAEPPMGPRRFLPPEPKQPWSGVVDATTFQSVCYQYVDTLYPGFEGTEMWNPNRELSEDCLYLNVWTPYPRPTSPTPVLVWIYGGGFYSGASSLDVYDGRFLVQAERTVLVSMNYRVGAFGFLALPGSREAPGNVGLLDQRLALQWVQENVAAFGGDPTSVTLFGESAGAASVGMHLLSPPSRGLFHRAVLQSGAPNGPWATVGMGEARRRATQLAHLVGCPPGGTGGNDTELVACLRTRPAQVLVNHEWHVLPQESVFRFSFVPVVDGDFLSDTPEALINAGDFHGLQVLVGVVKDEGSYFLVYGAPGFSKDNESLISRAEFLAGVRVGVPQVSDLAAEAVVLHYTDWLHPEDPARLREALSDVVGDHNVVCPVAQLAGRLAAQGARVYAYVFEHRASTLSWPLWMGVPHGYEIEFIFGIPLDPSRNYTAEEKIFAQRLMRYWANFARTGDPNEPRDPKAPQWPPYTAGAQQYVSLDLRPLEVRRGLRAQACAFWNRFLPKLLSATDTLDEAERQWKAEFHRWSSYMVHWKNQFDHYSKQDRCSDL

Compound	IC50 (Cholinesterase) [µM]	inhibition [1]	IC50 (Beta-secretase 1 [2]) [nM]	IC50 (Acetylcholinesterase) [µM]	Ratio IC50 [3]	viability at 24 h, 40 µM [4] [%]	inhibition (Beta-secretase 1 [5]) [%]	inhibition [6]	inhibition [7]
COc1cc(CNc2ccnc(NC3CCN(Cc4ccccc4)CC3)n2)cc(OC)c1OC	7.7	inactive	8900	10.3	1.3	–	–	–	–
c1ccc(CN2CCC(Nc3nccc(NCc4ccc5c(c4)OCO5)n3)CC2)cc1	3.9	18.6%	1400	12.6	3.2	–	–	–	–
COc1ccc(CNc2ccnc(NC3CCN(Cc4ccccc4)CC3)n2)cc1OC	11.4	17.4%	–	9.9	0.9	81	34	–	–
Cc1ccc(CNc2ccnc(NC3CCN(Cc4ccccc4)CC3)n2)cc1	2.5	21.9%	11100	12.9	5.2	–	–	–	–
Clc1ccccc1CNc1ccnc(NC2CCN(Cc3ccccc3)CC2)n1	2.4	42.2%	1700	7.7	3.2	–	–	–	–
CC(C)C[C@@H](C=O)NC(=O)[C@H](CC(C)C)NC(=O)[C@@H](NC(=O)OCc1ccccc1)C(C)C (Cbz-Val-Leu-Leu-aldehyde)	–	–	14000	–	–	–	–	–	–
COc1ccc(CNc2ccnc(NC3CCN(Cc4ccccc4)CC3)n2)cc1	4.9	18.2%	600	9.4	1.9	–	–	–	–
Fc1ccc(CNc2ccnc(NC3CCN(Cc4ccccc4)CC3)n2)cc1	2.2	29.8%	700	7.7	3.5	–	–	–	–
Brc1ccc(CNc2ccnc(NC3CCN(Cc4ccccc4)CC3)n2)cc1	4.1	48.4%	–	9.9	2.4	–	33	Active	Active
COc1ccc2c3c1O[C@H]1C[C@@H](O)C=C[C@@]31CCN(C)C2	–	48%	–	–	–	–	–	Active	–
Clc1cccc(CNc2ccnc(NC3CCN(Cc4ccccc4)CC3)n2)c1	2.5	39.9%	600	7.7	3.1	–	–	–	–
Clc1ccc(CNc2ccnc(NC3CCN(Cc4ccccc4)CC3)n2)cc1	2.8	42.6%	3200	8.8	3.1	–	–	Active	Active
